Most compounds without a hit are left out; they make up all but 2.3% or so of the library.
ATG4B inhibitor: ATG4B protease inhibitors, primary screen, biochemical, fluorescence, uHTS. Cysteine protease ATG4B (Homo sapiens), Q9Y4P1. 340,000 tested, 0.51% active. inhibition, % at 8.33 µM. ATG4B cleavage of LC3-PLA2, NBD-HPC fluorescence, 1 h; in the data active means inhibition above about 40%
Target sequence (Q9Y4P1 whole entry, looked up): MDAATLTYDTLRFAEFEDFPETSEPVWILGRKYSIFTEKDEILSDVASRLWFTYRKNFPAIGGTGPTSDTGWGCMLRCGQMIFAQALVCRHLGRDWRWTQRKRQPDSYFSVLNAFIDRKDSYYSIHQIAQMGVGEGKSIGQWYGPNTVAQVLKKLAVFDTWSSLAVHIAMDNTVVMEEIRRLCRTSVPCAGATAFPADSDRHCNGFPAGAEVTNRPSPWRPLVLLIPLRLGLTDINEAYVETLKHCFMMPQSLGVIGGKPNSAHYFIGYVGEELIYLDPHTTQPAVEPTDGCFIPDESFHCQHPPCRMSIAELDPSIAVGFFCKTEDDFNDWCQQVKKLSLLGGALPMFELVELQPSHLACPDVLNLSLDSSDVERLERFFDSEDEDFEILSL
SKN-1 block: suppressors of acrylamide-induced Pgst-4::GFP reporter in worms, primary screen, SKN-1 inhibitor project, whole organism, uHTS, GFP/RFP fluorescence ratio, strain VP596 | C. elegans VP596 Pgst-4::GFP/RFP ratio, 24 h | inhibition, % at 21.8 µM | 360,000 tested, 0.49% active | AID 624304, 2012;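 active means interference check ratio from 0.5 to 1.5 plus GFP to RFP signal ratio inhibition reaching or exceeding a fixed threshold, cut at about 30% in these data, passing the limit was not always enough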
MPTP block: mitochondrial permeability transition pore inhibitors, primary screen, biochemical, isolated mouse mitochondria, absorbance; 360,000 tested, 1.4% active; AID 602449, 2012; Ca2+ swelling absorbance, 30 min; inhibition, % at 10 µM;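 active means inhibition of 50% or more, scaled per plate between neutral and stimulator controls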;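 further: 0% = DMSO wells given calcium and 100% = 1 mM EGTA wells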
MT1-MMP act inh: blockers of MT1-MMP proenzyme processing, primary screen, HT1080 RFP-PRO-GFP cells, GFP/RFP fluorescence | Matrix metalloproteinase-14 (Homo sapiens), P50281 | GFP/RFP ratio fluorescence, overnight; percent of plate control window, DMSO zero | GFP/RFP ratio change, % at 20 µM | 360,000 tested, 0.061% active | AID 651647, 2012;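 active means GFP/RFP ratio change of at least 30% with cell ATP level not reduced by more than half and red fluorescence within 50% of control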
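Material – HT1080 RFP-PRO-GFP cells · Control set – DMSO wells and RFP-L50D-GFP cells · Incubation – overnight cell settling, then overnight compound exposure, 37 °C, 5% CO2 · Compound dosing – single-point 20 µM compound, 1% DMSO · Read-out – GFP/RFP fluorescence ratio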
Rh123 counter: fluorescence retest of MPTP screen hits in isolated mitochondria, single concentration; shares compounds with MPTP block; membrane potential, Rhodamine 123 fluorescence; inhibition, % at 10 µM; 5,000 tested, 78% active; AID 624504, 2012; in the data active means inhibition above about 22%;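 further: 0% = DMSO vehicle and 100% = positive control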
* hit, by the source's call.

How did CN(C)S(=O)(=O)c1ccc(C(=O)Nc2nc(-c3cc4ccccc4o3)cs2)cc1 do in these assays?
ATG4B inhibitor: -7; SKN-1 block: 4; MPTP block: 85*; MT1-MMP act inh: 10; Rh123 counter: 87*

What do the screens show for `C=CCN=c1scc(-c2ccccc2)n1/N=C/c1ccccn1`?
ATG4B inhibitor: 9; SKN-1 block: 7; MPTP block: 0; MT1-MMP act inh: 2

How did O=C(CC1SCCNC1=O)NCc1ccccc1 (stereo unspecified) do in these assays?
SKN-1 block: 26; MPTP block: -2; MT1-MMP act inh: -2

How did C[C@H](CO)N1C[C@H](C)[C@@H](CN(C)C(=O)NC2CCCCC2)Oc2ccc(NC(=O)Cc3ccccc3)cc2C1=O do in these assays?
ATG4B inhibitor: -7; SKN-1 block: 32; MPTP block: 1; MT1-MMP act inh: 4

Results for O=Cc1ccc(-c2ccccc2C(=O)O)o1 ?
ATG4B inhibitor: -1; SKN-1 block: -2; MPTP block: -2; MT1-MMP act inh: 5

Results for Cc1cc(C)n(CCNC(=O)c2cc(COc3ccc4ncccc4c3)on2)n1 ?
ATG4B inhibitor: -5; SKN-1 block: -17; MPTP block: 63*; MT1-MMP act inh: 3; Rh123 counter: 37*

What do the screens show for `Cc1cc(Cl)ccc1NC(=O)NC1CCN(S(=O)(=O)c2ccc(F)cc2)CC1`?
ATG4B inhibitor: -16; SKN-1 block: 21; MPTP block: 59*; MT1-MMP act inh: 0; Rh123 counter: 76*

How did O=C(Nc1cccc([N+](=O)[O-])c1)Nc1cccs1 do in these assays?
ATG4B inhibitor: 1; SKN-1 block: 2; MPTP block: 89*; MT1-MMP act inh: 2; Rh123 counter: 85*

Results for Cc1ccc2nc(Cl)c(/C=N/NC(=O)c3ccccc3O)cc2c1 ?
ATG4B inhibitor: 6; SKN-1 block: 4; MPTP block: 65*; MT1-MMP act inh: 2; Rh123 counter: 76*

How did CN(C)S(=O)(=O)c1cccc(-c2nn(-c3ccccc3)cc2/C=C2\SC(=S)NC2=O)c1 do in these assays?
ATG4B inhibitor: 40; SKN-1 block: 3; MPTP block: 97*; MT1-MMP act inh: -138; Rh123 counter: 45*

How did O=C(NC1=NCCS1)c1ccc([N+](=O)[O-])cc1Cl do in these assays?
ATG4B inhibitor: -1; SKN-1 block: 10; MPTP block: -3; MT1-MMP act inh: 0

Results for O=C(NCc1cccnc1)Nc1cc(Cl)cc(Cl)c1 ?
ATG4B inhibitor: 4; SKN-1 block: 7; MPTP block: 85*; MT1-MMP act inh: 1; Rh123 counter: 86*

What do the screens show for `Cc1ccc(O)c(C(=O)c2cnn(C(=O)COc3ccc(Cl)cc3)c2)c1`?
ATG4B inhibitor: 6; SKN-1 block: 2; MPTP block: -1; MT1-MMP act inh: -4

How did COc1ccc(-c2c[n+](CC(=O)OC3CC(C)CCC3C(C)C)c3n2CCC3)cc1 (stereo unspecified) do in these assays?
ATG4B inhibitor: 3; SKN-1 block: -11; MPTP block: 0; MT1-MMP act inh: -20

Results for O=S1(=O)C=C(SCc2cccc(Cl)c2)Nc2ccccc21 ?
ATG4B inhibitor: 16; SKN-1 block: 22; MPTP block: -1; MT1-MMP act inh: -3

Results for Cc1ccc(/C=N/NC(=O)c2ccc(-n3cnnn3)cc2)cc1 ?
ATG4B inhibitor: -1; SKN-1 block: 8; MPTP block: -1; MT1-MMP act inh: 3

Results for S=C(Nc1ccccc1)Nc1ccc(Br)cc1 ?
ATG4B inhibitor: 1; SKN-1 block: -2; MPTP block: 95*; MT1-MMP act inh: 0; Rh123 counter: 88*

How did CC(C)(C)c1ccc(N/N=C(\C#N)S(=O)(=O)C(C)(C)C)cc1 do in these assays?
ATG4B inhibitor: -10; SKN-1 block: 7; MPTP block: 86*; MT1-MMP act inh: -2; Rh123 counter: 86*

Source: PubChem (Sanford-Burnham Center for Chemical Genomics)
